Data reported in ChEMBL document CHEMBL1773034 (J Nat Prod, 2011).
The source made the active and inactive calls. The calls are words filed in the database; no cut-off is given here.

Tests used:
[1] = Cytotoxicity against human THP1 cells after 24 hrs by erythrosin B staining; format: cell-based; settings: THP-1 cells, read-out: LD50
Outline: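 THP-1 monocytes given five increasing concentrations (1-50 μM for the flavone; 1-100 μM for indomethacin) from DMSO stocks, final DMSO 0.1%, in RPMI 1640 with 10% FBS. Incubated 24 h at 37 C, 5% CO2. Cells were mixed 1:1 with 0.1% erythrosin B in PBS and counted by hemocytometer, with unstained cells taken as viable. LD50 was calculated from dose-response curves.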

[2] = test system: THP-1; experiment: Antiinflammatory activity against human THP1 cells of assessed as inhibition of LPS-induced TNFalpha protein synthesis at 10 uM pretreated for 1 hr before LPS challenge measured after 2 to 10 hrs; format: functional, cell-based
[3] = test system: THP-1; experiment: Antiinflammatory activity against human THP1 cells of assessed as inhibition of LPS-induced TNFalpha gene expression at 10 uM pretreated for 1 hr before LPS challenge measured after 2 hrs by RT-qPCR relative to control; format: functional
Outline: (§1)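 THP-1 monocytes, PMA-differentiated to macrophages, pretreated 1 h with compound in DMSO (0.1% final), then stimulated with 1 μg/mL LPS. Cells lysed in wells at 2, 4, 6 and 10 h post-LPS; TaqMan two-step RT-qPCR, ROX-normalized, ΔΔCT with unstimulated control set to 1. Means ± SE, three independent experiments.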

[4] = test system: THP-1; experiment: Antiinflammatory activity against human THP1 cells of assessed as inhibition of LPS-induced TNFalpha gene expression at 10 uM pretreated for 1 hr before LPS challenge measured after 2 to 10 hrs by RT-qPCR; format: functional, cell-based; outline: as §1
[5] = test system: THP-1; experiment: Antiinflammatory activity against human THP1 cells of assessed as inhibition of LPS-induced TNFalpha protein synthesis at 10 uM pretreated for 1 hr before LPS challenge measured after 2 to 10 hrs relative to control; format: functional
[6] = test system: THP-1; experiment: Antiinflammatory activity against human THP1 cells of assessed as inhibition of LPS-induced COX-2 gene expression at 10 uM pretreated for 1 hr before LPS challenge measured after 4 hrs by RT-qPCR; format: functional, cell-based; outline: as §1
[7] = molecular target: T1, Prostaglandin G/H synthase 2 (Homo sapiens, UniProt P35354); experiment: Inhibition of human recombinant COX-2 assessed as PGE2 production from arachidonic acid after 20 mins enzyme immunoassay
T1 sequence (P35354 whole entry): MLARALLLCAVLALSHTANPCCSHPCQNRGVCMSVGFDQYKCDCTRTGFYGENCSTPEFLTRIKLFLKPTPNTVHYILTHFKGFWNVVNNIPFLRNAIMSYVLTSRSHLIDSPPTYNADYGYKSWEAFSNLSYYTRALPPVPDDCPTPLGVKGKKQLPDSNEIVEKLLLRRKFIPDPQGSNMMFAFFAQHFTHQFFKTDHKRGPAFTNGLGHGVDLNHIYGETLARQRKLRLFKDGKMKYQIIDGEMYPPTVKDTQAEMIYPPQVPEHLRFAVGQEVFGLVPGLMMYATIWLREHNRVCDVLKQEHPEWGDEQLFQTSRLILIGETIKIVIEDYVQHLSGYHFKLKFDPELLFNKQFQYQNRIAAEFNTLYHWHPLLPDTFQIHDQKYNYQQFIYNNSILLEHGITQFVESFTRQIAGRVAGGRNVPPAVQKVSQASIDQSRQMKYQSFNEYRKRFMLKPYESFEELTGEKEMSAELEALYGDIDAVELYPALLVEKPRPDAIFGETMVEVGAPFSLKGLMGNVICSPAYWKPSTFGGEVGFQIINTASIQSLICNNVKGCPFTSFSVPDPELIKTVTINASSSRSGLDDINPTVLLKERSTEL

[8] = Selectivity ratio of IC50 for human recombinant COX2 to IC50 for ram seminal vesicle COX1; format: tissue-based
Outline: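 Enzymes were human recombinant COX-2 (0.5 unit/reaction) and ram seminal vesicle COX-1 (1 unit/reaction), in 0.1 M Tris/HCl pH 8.0 with 5 μM hematin, 18 mM L-epinephrine, 50 μM EDTA. Compound in DMSO was preincubated 5 min at room temperature, then arachidonic acid was added for 20 min at 37 °C. PGE2 was read by competitive EIA at 405 nm. IC50 came from regression on ≥3 concentrations, with four independent experiments. Selectivity was taken as the COX-2/COX-1 IC50 ratio.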

[9] = test system: THP-1; experiment: Antiinflammatory activity against human THP1 cells assessed as inhibition of LPS-induced ZFP36 gene expression at 10 uM pretreated for 1 hr before LPS challenge measured after 2 hrs by RT-qPCR relative to control; format: functional; outline: as §1
[10] = test system: THP-1; experiment: Antiinflammatory activity against human THP1 cells assessed as inhibition of LPS-induced NFKB p65 subunit translocation to nucleus at 10 uM pretreated for 1 hr before LPS challenge relative to control; format: functional
Outline: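 PMA-differentiated THP-1 macrophages pretreated 1 h (0.1% DMSO vehicle), then 1 μg/mL E. coli 0111:B4 LPS; harvested 1 h after LPS by trypsinization/scraping. Cytoplasmic and nuclear fractions separated; p65 quantified in each by transcription-factor ELISA-type kit, cytoplasm/nuclear ratio calculated. Means ± SE, three independent experiments, three measurements each.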

[11] = test system: RAW264.7; experiment: Antiinflammatory activity against mouse RAW264.7 cells assessed as iNOS gene expression; format: functional, cell-based
[12] = test system: RAW264.7; experiment: Antiinflammatory activity against mouse RAW264.7 cells assessed as nitric oxide production; format: functional, cell-based
[13] = molecular target: T2, Prostaglandin G/H synthase 1 (Ovis aries, UniProt P05979); experiment: Inhibition of ram seminal vesicle COX-1 assessed as PGE2 production from arachidonic acid after 20 mins enzyme immunoassay; format: tissue-based
T2 sequence (P05979 whole entry): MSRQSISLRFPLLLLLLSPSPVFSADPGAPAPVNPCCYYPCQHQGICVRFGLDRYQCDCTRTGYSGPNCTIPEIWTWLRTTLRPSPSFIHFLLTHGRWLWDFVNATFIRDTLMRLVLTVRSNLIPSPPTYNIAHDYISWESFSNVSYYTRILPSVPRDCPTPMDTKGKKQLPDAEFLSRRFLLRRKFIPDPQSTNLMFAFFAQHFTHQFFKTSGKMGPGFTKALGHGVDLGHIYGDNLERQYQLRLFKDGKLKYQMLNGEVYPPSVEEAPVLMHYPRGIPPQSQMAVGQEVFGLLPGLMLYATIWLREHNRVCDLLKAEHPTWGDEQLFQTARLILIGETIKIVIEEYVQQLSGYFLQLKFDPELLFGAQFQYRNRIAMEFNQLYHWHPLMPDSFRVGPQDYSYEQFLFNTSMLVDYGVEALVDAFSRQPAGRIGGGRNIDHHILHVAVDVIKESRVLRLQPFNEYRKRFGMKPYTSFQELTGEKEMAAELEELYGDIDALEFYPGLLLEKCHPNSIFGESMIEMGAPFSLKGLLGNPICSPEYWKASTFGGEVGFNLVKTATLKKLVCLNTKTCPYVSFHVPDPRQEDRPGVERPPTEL

[14] = test system: THP-1; experiment: Antiinflammatory activity against human THP1 cells assessed as increase in LPS-induced ZFP36 gene expression at 10 uM pretreated for 1 hr before LPS challenge measured after 4 hrs by RT-qPCR relative to control

| SMILES | CC50 at 24 h [1] [nM] | Activity [2] | Ratio [3] | Activity [4] | Ratio [5] | Activity [6] | IC50 [7] [nM] | Ratio IC50 [8] | fold change (FC) [9] | fold change (FC) [10] | Activity [11] | Activity [12] | IC50 [13] [nM] | Ratio [14] | Activity [9] | Activity [10] |
| --- | --- | --- | --- | --- | --- | --- | --- | --- | --- | --- | --- | --- | --- | --- | --- | --- |
| CC(C)=CCc1c(-c2ccc(O)cc2O)oc2cc3c(c(O)c2c1=O)C=CC(C)(C)O3 [CUDRAFLAVONE B] | 47600 | Active | 5.8 | Active | 20 | Active | 2500 | 1.7 | 5.8 | 3.2 | Dose-dependent effect | Dose-dependent effect | 1500 | 2 |  |  |
| COc1ccc2c(c1)c(CC(=O)O)c(C)n2C(=O)c1ccc(Cl)cc1 [INDOMETHACIN] | > 100000 |  |  | Active |  |  |  |  |  |  |  |  |  |  | Active | Active |
